Experimental data from ChEMBL document CHEMBL4152356, “Amphipathic sulfonamidobenzamides mimicking small antimicrobial marine natural products; investigation of antibacterial and anti-biofilm activity against antibiotic resistant clinical isolates” (Bioorg Med Chem, 2018).
Active and inactive are the calls of the source.

Tests used:
[1] = tested on: Staphylococcus aureus; test: Antibacterial activity against Staphylococcus aureus ATCC 9144 after 48 hrs by microdilution method; format: functional; conditions: ATCC 9144, 48 h
In short: (§1)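 Broth microdilution (CLSI M07-A9, modified) in Mueller-Hinton broth; inoculum about 2.5-3 × 10^4 cells/ml mixed 1:1 with serial compound dilutions. Stock solutions in up to 100% DMSO, final DMSO ≤1%. Incubated 35 °C for 48 h.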

[2] = tested on: Staphylococcus epidermidis; test: Antibacterial activity against methicillin resistant Staphylococcus epidermidis RP62A ATCC 35984/CCUG 31568 after 48 hrs by microdilution method; format: functional; conditions: RP62A ATCC 35984/CCUG 31568, 48 h
In short: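 Broth microdilution (modified CLSI M07-A9) against the MRSE reference strain. Inoculum of about 2.5-3 × 10^4 cells/ml in Mueller-Hinton broth mixed 1:1 with serial compound dilutions; final DMSO ≤1%. Incubated 35 °C, 48 h.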

[3] = tested on: Bacillus subtilis; test: Antibacterial activity against Bacillus subtilis 168 ATCC 23857 after 48 hrs by microdilution method; format: functional; conditions: subsp. subtilis str. 168 ATCC 23857, 48 h; in short: as §1
[4] = tested on: Corynebacterium glutamicum; test: Antibacterial activity against Corynebacterium glutamicum ATCC 13032 after 48 hrs by microdilution method; format: functional; conditions: ATCC 13032, 48 h; in short: as §1
[5] = tested on: Escherichia coli; test: Antibacterial activity against Escherichia coli ATCC 25922 after 48 hrs by microdilution method; format: functional; conditions: ATCC 25922, 48 h; in short: as §1
[6] = tested on: Pseudomonas aeruginosa; test: Antibacterial activity against Pseudomonas aeruginosa PAO1 DSM 19880 ATCC 15692 after 48 hrs by microdilution method; format: functional; conditions: PAO1 DSM 19880 ATCC 15692, 48 h; in short: as §1
[7] = tested on: Erythrocyte; test: Hemolytic activity against human RBC measured after 1 hr; format: cell-based
In short: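 Washed human RBCs from a healthy donor (heparinized) at 10% in PBS pH 7.4, mixed 9:1 with serial compound dilutions, 37 °C for 1 h. Baseline set by 0.5% DMSO in 50% PBS, 100% lysis by 0.05% Triton X-100. EC50 is the concentration giving 50% lysis.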

[8] = tested on: MRC5; test: Cytotoxicity against human MRC5 cells after 72 hrs by MTS assay; format: cell-based; conditions: MRC5, 72 h
In short: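 MRC-5 lung fibroblasts in DMEM with 10% FBS, 37 °C, 5% CO2; seeded at 4000 cells/well, adhered 24 h, medium replaced. Two-fold dilutions up to 100 µg/ml for 72 h, then MTS for 1 h and absorbance at 485 nm. Controls were 1% DMSO (negative) and 0.5% Triton X-100 (positive). EC50 is the concentration giving 50% inhibition of survival.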

[9] = Selectivity index, ratio of EC50 for human RBC to MIC for methicillin resistant Staphylococcus epidermidis RP62A ATCC 35984/CCUG 31568; format: toxicity; conditions: human red blood cells (RBC), read-out: Selectivity Index
In short: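 SI = hemolytic EC50 / MRSE MIC. Hemolysis: washed human RBCs (heparinized blood, healthy adult donor) at 10% in PBS pH 7.4, mixed 9:1 with serial compound dilutions, 37 °C for 1 h. 0.05% Triton X-100 set 100% lysis, 0.5% DMSO set baseline. MIC from MHB microdilution, 35 °C, […].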

[10] = tested on: Staphylococcus aureus; test: Antibacterial activity against Staphylococcus aureus clinical isolates after 24 hrs by microdilution method; format: functional
In short: (§2)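 Clinical isolate screen by broth microdilution with about 1-1.2 × 10^6 cells/ml and 24 h incubation. MIC is the lowest concentration with no growth. For isolate collections, MIC90 is the MIC inhibiting ≥90% of isolates. Multidrug resistance was defined as resistance to at least […] antimicrobial class.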

[11] = tested on: Enterococcus sp.; test: Antibacterial activity against Enterococcus sp. clinical isolates after 24 hrs by microdilution method; format: functional; in short: as §2
[12] = tested on: Escherichia coli; test: Antibacterial activity against Escherichia coli clinical isolates after 24 hrs by microdilution method; format: functional; in short: as §2
[13] = tested on: Pseudomonas aeruginosa; test: Antibacterial activity against Pseudomonas aeruginosa clinical isolates after 24 hrs by microdilution method; format: functional; in short: as §2
[14] = tested on: Klebsiella pneumoniae; test: Antibacterial activity against Klebsiella pneumoniae clinical isolates after 24 hrs by microdilution method; format: functional; in short: as §2
[15] = tested on: Staphylococcus epidermidis; test: Antibiofilm activity against Staphylococcus epidermidis RP62A ATCC 35984/CCUG 31568 incubated for 24 +/- 2 hrs by crystal violet staining based assay; format: functional
In short: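 Mature S. epidermidis RP62A biofilms: filtered overnight TSB culture adjusted to 2 McFarland, diluted in TSB with 1% glucose to about 6 × 10^6 CFU/ml, grown 24 ± 2 h at 37 °C static, then PBS-washed. Compounds in 50% TSBglu added for 24 ± 2 h at 37 °C. Biomass given as % of untreated control; ≥90% eradication threshold. Compounds tested at 2x, 5x and 10x MIC, 4-8 parallels on 2-3 plates, highest and lowest values excluded.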

[16] = Solubility of the compound in PBS
[17] = tested on: Bacillus subtilis; test: Induction of membrane disruption in Bacillus subtilis 168 expressing luciferase at 12.5 ug/ml measured up to 60 secs by luminescence assay; format: functional, organism-based; conditions: subsp. subtilis str. 168
In short: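 Luminescence followed up to […]. Fold induction is maximal luminescence relative to chlorhexidine control (31 or 20 µg/ml). Mean ± SD of two experiments.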

Compound	MIC [1]	MIC [2]	MIC [3]	MIC [4]	MIC [5]	MIC [6]	EC50 [7]	EC50 [8]	selectivity ratio [9]	MIC [10]	MIC [11]	MIC [12]	MIC [13]	MIC [14]	MBIC=>90 [15]	solubility [16]	Activity [17]
CC(C)(C)c1cc(C(C)(C)C)cc(S(=O)(=O)Nc2ccc(C(=O)NCCNC(=N)N)cc2)c1.Cl	4 µg/mL	4 µg/mL	8 µg/mL	4 µg/mL	32 µg/mL	64 µg/mL	64 µg/mL	> 100 µg/mL	16	8 µg/mL	32 µg/mL	> 128 µg/mL	> 128 µg/mL	> 128 µg/mL	40 µg/mL	> 64 µg/mL	–
CN(c1cccc(C(=O)NCCNC(=N)N)c1)S(=O)(=O)c1cc(C(C)(C)C)cc(C(C)(C)C)c1.Cl	4 µg/mL	4 µg/mL	4 µg/mL	2 µg/mL	32 µg/mL	32 µg/mL	95 µg/mL	91 µg/mL	24	8 µg/mL	16 µg/mL	32 µg/mL	32 µg/mL	64 µg/mL	40 µg/mL	–	Active
Cl.N=C(N)NCCNC(=O)c1ccc(NS(=O)(=O)c2ccc3ccccc3c2)cc1	64 µg/mL	32 µg/mL	64 µg/mL	32 µg/mL	> 128 µg/mL	> 128 µg/mL	> 128 µg/mL	> 100 µg/mL	> 4	128 µg/mL	> 128 µg/mL	> 128 µg/mL	> 128 µg/mL	> 128 µg/mL	160 µg/mL	–	–
COc1c(C(C)(C)C)cc(S(=O)(=O)Nc2ccc(C(=O)NCCNC(=N)N)cc2)cc1C(C)(C)C.Cl	4 µg/mL	4 µg/mL	4 µg/mL	4 µg/mL	32 µg/mL	64 µg/mL	64 µg/mL	> 100 µg/mL	16	8 µg/mL	64 µg/mL	> 128 µg/mL	32 µg/mL	> 128 µg/mL	40 µg/mL	> 64 µg/mL	–
Cl.N=C(N)NCCNC(=O)c1ccc(NS(=O)(=O)c2cc(C(F)(F)F)cc(C(F)(F)F)c2)cc1	> 128 µg/mL	> 128 µg/mL	> 128 µg/mL	> 128 µg/mL	> 128 µg/mL	> 128 µg/mL	64 µg/mL	> 100 µg/mL	–	–	–	–	–	–	–	> 64 µg/mL	–
CC(C)(C)c1cc(C(C)(C)C)cc(S(=O)(=O)NCCCCNC(=N)N)c1.Cl	8 µg/mL	8 µg/mL	16 µg/mL	4 µg/mL	64 µg/mL	64 µg/mL	110 µg/mL	42 µg/mL	14	16 µg/mL	32 µg/mL	128 µg/mL	64 µg/mL	128 µg/mL	40 µg/mL	–	–
CN(c1ccc(C(=O)NCCNC(=N)N)cc1)S(=O)(=O)c1cc(C(C)(C)C)cc(C(C)(C)C)c1.Cl	4 µg/mL	4 µg/mL	4 µg/mL	2 µg/mL	32 µg/mL	16 µg/mL	45 µg/mL	36 µg/mL	11	4 µg/mL	32 µg/mL	32 µg/mL	16 µg/mL	64 µg/mL	40 µg/mL	–	–
CC(C)(C)c1cc(C(C)(C)C)cc(S(=O)(=O)NCc2ccc(C(=O)NCCNC(=N)N)cc2)c1.Cl	16 µg/mL	8 µg/mL	8 µg/mL	4 µg/mL	32 µg/mL	32 µg/mL	113 µg/mL	> 100 µg/mL	14	16 µg/mL	64 µg/mL	128 µg/mL	64 µg/mL	128 µg/mL	80 µg/mL	–	–
Cc1cc(C(=O)NCCNC(=N)N)ccc1NS(=O)(=O)c1cc(C(C)(C)C)cc(C(C)(C)C)c1.Cl	8 µg/mL	4 µg/mL	8 µg/mL	4 µg/mL	32 µg/mL	> 128 µg/mL	104 µg/mL	56 µg/mL	26	8 µg/mL	32 µg/mL	64 µg/mL	64 µg/mL	> 128 µg/mL	40 µg/mL	–	–
CC(C)(C)c1cc(C(C)(C)C)cc(S(=O)(=O)Nc2cccc(C(=O)NCCNC(=N)N)c2)c1.Cl	8 µg/mL	8 µg/mL	8 µg/mL	4 µg/mL	32 µg/mL	32 µg/mL	92 µg/mL	> 100 µg/mL	12	8 µg/mL	32 µg/mL	64 µg/mL	64 µg/mL	128 µg/mL	40 µg/mL	–	–
